Reference: ChEMBL document CHEMBL1148385, “Synthesis and opioid activity of side-chain-to-side-chain cyclic dynorphin A-(1-11) amide analogues cyclized between positions 2 and 5. 1. Substitutions in position 3” (J Med Chem, 2004)
Where a SMILES comes first, the peptide text is derived from it.

How the values were obtained:
[1] = target: T1, Kappa-type opioid receptor (Rattus norvegicus, UniProt P34975); assay: Binding affinity towards Opioid receptor kappa 1 expressed in CHO cells was determined by using [3H]diprenorphine as radioligand; assay type: cell-based
T1 sequence (P34975 whole entry): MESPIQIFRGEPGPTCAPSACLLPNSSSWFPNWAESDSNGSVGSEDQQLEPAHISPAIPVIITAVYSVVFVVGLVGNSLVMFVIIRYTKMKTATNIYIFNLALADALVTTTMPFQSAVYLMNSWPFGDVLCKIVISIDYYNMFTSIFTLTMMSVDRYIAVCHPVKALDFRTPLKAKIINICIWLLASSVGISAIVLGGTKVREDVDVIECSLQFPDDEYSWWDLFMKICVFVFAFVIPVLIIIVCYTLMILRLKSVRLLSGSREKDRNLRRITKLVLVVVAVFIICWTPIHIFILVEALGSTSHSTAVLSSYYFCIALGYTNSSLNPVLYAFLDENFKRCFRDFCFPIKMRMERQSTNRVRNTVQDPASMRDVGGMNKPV
Method in brief: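 Competition binding at room temperature on CHO cells stably expressing cloned rat κ (radioligand [³H]diprenorphine, KD 0.45 nM), rat μ ([³H]DAMGO, KD 0.49 nM) or mouse δ ([³H]DPDPE, KD 1.76 nM) receptors. Peptidase inhibitors (10 μM bestatin, 30 μM captopril, 50 μM L-leucyl-L-leucine) and 3 mM Mg²⁺ present. Nonspecific binding defined with 10 μM Dyn A-(1–13)NH₂, DAMGO or DPDPE respectively. Logistic fit for IC50; Ki via Cheng–Prusoff; mean ± SEM, ≥3 assays.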

[2] = target: T1, Kappa-type opioid receptor; assay: Inhibition of forskolin-stimulated adenylyl cyclase activity by compound in CHO cells expressing Opioid receptor kappa 1; assay type: functional, cell-based
Method in brief: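 CHO cells stably expressing cloned rat κ receptor were incubated 40 min at 37 °C with 50 μM forskolin and various peptide concentrations. RO20-1724 (50 μM) and peptidase inhibitors (bestatin, captopril, L-leucyl-L-leucine) were present. [³H]cAMP was counted, with [¹⁴C]cAMP added for recovery correction and counts corrected for crossover. Mean ± SEM of 2–3 separate assays.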

[3] = target: Mu-type opioid receptor (Rattus norvegicus, UniProt P33535); assay: Binding affinity towards Opioid receptor mu 1 expressed in CHO cells was determined by using[3H]DAMGO as radioligand; assay type: cell-based
Chain of Mu-type opioid receptor (P33535 whole entry): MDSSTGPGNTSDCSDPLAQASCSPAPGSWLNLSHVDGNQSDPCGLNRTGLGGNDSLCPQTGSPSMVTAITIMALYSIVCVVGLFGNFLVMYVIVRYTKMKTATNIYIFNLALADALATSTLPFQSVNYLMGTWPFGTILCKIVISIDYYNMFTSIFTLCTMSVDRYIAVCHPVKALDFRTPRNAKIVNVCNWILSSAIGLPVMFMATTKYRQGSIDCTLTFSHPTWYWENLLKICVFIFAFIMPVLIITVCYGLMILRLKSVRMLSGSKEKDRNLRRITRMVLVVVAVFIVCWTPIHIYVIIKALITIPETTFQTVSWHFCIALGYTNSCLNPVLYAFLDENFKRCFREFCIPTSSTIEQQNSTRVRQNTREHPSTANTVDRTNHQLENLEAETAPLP

[4] = target: Delta-type opioid receptor (Mus musculus, UniProt P32300); assay: Binding affinity towards opioid receptor delta 1 expressed in CHO cells was determined by using [3H]DPDPE as radioligand; assay type: cell-based
Chain of Delta-type opioid receptor (P32300 whole entry): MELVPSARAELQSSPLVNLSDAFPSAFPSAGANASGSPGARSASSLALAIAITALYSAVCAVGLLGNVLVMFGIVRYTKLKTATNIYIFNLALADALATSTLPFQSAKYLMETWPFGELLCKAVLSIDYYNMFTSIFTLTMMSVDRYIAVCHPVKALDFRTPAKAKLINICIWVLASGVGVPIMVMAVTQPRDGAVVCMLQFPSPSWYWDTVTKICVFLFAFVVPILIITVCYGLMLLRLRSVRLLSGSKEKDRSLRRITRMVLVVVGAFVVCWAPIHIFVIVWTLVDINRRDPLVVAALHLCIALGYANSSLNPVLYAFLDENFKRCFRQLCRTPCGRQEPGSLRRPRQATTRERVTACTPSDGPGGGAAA

Row | Compound | Ki [1] [nM] | EC50 [2] [nM] | Ki [3] [nM] | Ki [4] [nM]
1 | CC[C@H](C)[C@H](NC(=O)[C@H](CCCN=C(N)N)NC(=O)[C@H](CCCN=C(N)N)NC(=O)[C@H](CC(C)C)NC(=O)[C@H](Cc1ccccc1)NC(=O)CNC(=O)CNC(=O)[C@@H](N)Cc1ccc(O)cc1)C(=O)N[C@@H](CCCN=C(N)N)C(=O)N1CCC[C@H]1C(=O)N[C@@H](CCCCN)C(N)=O | 0.14 |  |  | 
2 | CC[C@H](C)[C@H](NC(=O)[C@H](CCCN=C(N)N)NC(=O)[C@H](CCCN=C(N)N)NC(=O)[C@@H]1CNC(=O)C[C@@H](NC(=O)[C@@H](N)Cc2ccc(O)cc2)C(=O)N[C@@H](C)C(=O)N[C@@H](Cc2ccccc2)C(=O)N1)C(=O)N[C@@H](CCCN=C(N)N)C(=O)N1CCC[C@H]1C(=O)N[C@@H](CCCCN)C(N)=O | 1.1 | 0.65 | 2.52 | 30.8
3 | CC[C@H](C)[C@H](NC(=O)[C@H](CCCNC(=N)N)NC(=O)[C@H](CCCNC(=N)N)NC(=O)[C@H](CC(C)C)NC(=O)[C@H](Cc1ccccc1)NC(=O)[C@H](C)NC(=O)CNC(=O)[C@@H](N)Cc1ccc(O)cc1)C(=O)N[C@@H](CCCNC(=N)N)C(=O)N1CCC[C@H]1C(=O)N[C@@H](CCCCN)C(N)=O | 0.26 |  | 16.4 | 
4 | CC[C@H](C)[C@H](NC(=O)[C@H](CCCN=C(N)N)NC(=O)[C@H](CCCN=C(N)N)NC(=O)[C@@H]1CNC(=O)C[C@@H](NC(=O)[C@@H](N)Cc2ccc(O)cc2)C(=O)N[C@H](Cc2c[nH]c3ccccc23)C(=O)N[C@@H](Cc2ccccc2)C(=O)N1)C(=O)N[C@@H](CCCN=C(N)N)C(=O)N1CCC[C@H]1C(=O)N[C@@H](CCCCN)C(N)=O | 2.25 | 12 | 7.27 | 949
5 | CC[C@H](C)[C@H](NC(=O)[C@H](CCCN=C(N)N)NC(=O)[C@H](CCCN=C(N)N)NC(=O)[C@H](CN)NC(=O)[C@H](Cc1ccccc1)NC(=O)[C@H](Cc1c[nH]c2ccccc12)NC(=O)[C@@H](CC(=O)O)NC(=O)[C@@H](N)Cc1ccc(O)cc1)C(=O)N[C@@H](CCCN=C(N)N)C(=O)N1CCC[C@H]1C(=O)N[C@@H](CCCCN)C(N)=O | 1.34 |  | 3.41 | 927
6 | CC[C@H](C)[C@H](NC(=O)[C@H](CCCN=C(N)N)NC(=O)[C@H](CCCN=C(N)N)NC(=O)[C@H](CN)NC(=O)[C@H](Cc1ccccc1)NC(=O)[C@@H](C)NC(=O)[C@@H](CC(=O)O)NC(=O)[C@@H](N)Cc1ccc(O)cc1)C(=O)N[C@@H](CCCN=C(N)N)C(=O)N1CCC[C@H]1C(=O)N[C@@H](CCCCN)C(N)=O | 6.12 |  | 4.21 | 959
7 | CC[C@H](C)[C@H](NC(=O)[C@H](CCCN=C(N)N)NC(=O)[C@H](CCCN=C(N)N)NC(=O)[C@@H]1CNC(=O)C[C@@H](NC(=O)[C@@H](N)Cc2ccc(O)cc2)C(=O)NCC(=O)N[C@@H](Cc2ccccc2)C(=O)N1)C(=O)N[C@@H](CCCN=C(N)N)C(=O)N1CCC[C@H]1C(=O)N[C@@H](CCCCN)C(N)=O | 0.46 | 0.39 | 0.52 | 5.1
8 | CC[C@H](C)[C@H](NC(=O)[C@H](CCCN=C(N)N)NC(=O)[C@H](CCCN=C(N)N)NC(=O)[C@H](CC(C)C)NC(=O)[C@H](Cc1ccccc1)NC(=O)[C@H](Cc1c[nH]c2ccccc12)NC(=O)CNC(=O)[C@@H](N)Cc1ccc(O)cc1)C(=O)N[C@@H](CCCN=C(N)N)C(=O)N1CCC[C@H]1C(=O)N[C@@H](CCCCN)C(N)=O | 1.56 |  | 42.7 | 168
9 | CC[C@H](C)[C@H](NC(=O)[C@H](CCCN=C(N)N)NC(=O)[C@H](CCCN=C(N)N)NC(=O)[C@H](CN)NC(=O)[C@H](Cc1ccccc1)NC(=O)CNC(=O)[C@@H](CC(=O)O)NC(=O)[C@@H](N)Cc1ccc(O)cc1)C(=O)N[C@@H](CCCN=C(N)N)C(=O)N1CCC[C@H]1C(=O)N[C@@H](CCCCN)C(N)=O | 1.59 |  | 0.22 | 11.6
10 | CC[C@H](C)[C@H](NC(=O)[C@H](CCCNC(=N)N)NC(=O)[C@H](CCCNC(=N)N)NC(=O)[C@@H]1CNC(=O)C[C@@H](NC(=O)[C@@H](N)Cc2ccc(O)cc2)C(=O)N[C@@H](Cc2c[nH]c3ccccc23)C(=O)N[C@@H](Cc2ccccc2)C(=O)N1)C(=O)N[C@@H](CCCNC(=N)N)C(=O)N1CCC[C@H]1C(=O)N[C@@H](CCCCN)C(N)=O | 1.33 | 4.19 | 2.09 | 7070
11 | CC[C@H](C)[C@H](NC(=O)[C@H](CCCN=C(N)N)NC(=O)[C@H](CCCN=C(N)N)NC(=O)[C@H](CC(C)C)NC(=O)[C@H](Cc1ccccc1)NC(=O)CNC(=O)CNC(=O)[C@@H](N)Cc1ccc(O)cc1)C(=O)N[C@@H](CCCN=C(N)N)C(=O)N1CCC[C@H]1C(=O)N[C@@H](CCCCN)C(=O)N[C@@H](CC(C)C)C(=O)N[C@@H](CCCCN)C(N)=O | 0.39 |  | 1.88 | 6.07
12 | CC[C@H](C)[C@H](NC(=O)[C@H](CCCNC(=N)N)NC(=O)[C@H](CCCNC(=N)N)NC(=O)[C@H](CC(C)C)NC(=O)[C@H](Cc1ccccc1)NC(=O)[C@@H](C)NC(=O)CNC(=O)[C@@H](N)Cc1ccc(O)cc1)C(=O)N[C@@H](CCCNC(=N)N)C(=O)N1CCC[C@H]1C(=O)N[C@@H](CCCCN)C(N)=O | 0.34 |  | 19.8 | 
13 | CC[C@H](C)[C@H](NC(=O)[C@H](CCCN=C(N)N)NC(=O)[C@H](CCCN=C(N)N)NC(=O)[C@H](CN)NC(=O)[C@H](Cc1ccccc1)NC(=O)[C@@H](Cc1c[nH]c2ccccc12)NC(=O)[C@@H](CC(=O)O)NC(=O)[C@@H](N)Cc1ccc(O)cc1)C(=O)N[C@@H](CCCN=C(N)N)C(=O)N1CCC[C@H]1C(=O)N[C@@H](CCCCN)C(N)=O | 1.26 |  | 4.57 | 813
14 | CC[C@H](C)[C@H](NC(=O)[C@H](CCCNC(=N)N)NC(=O)[C@H](CCCNC(=N)N)NC(=O)[C@@H]1CNC(=O)C[C@@H](NC(=O)[C@@H](N)Cc2ccc(O)cc2)C(=O)N2CCC[C@H]2C(=O)N[C@@H](Cc2ccccc2)C(=O)N1)C(=O)N[C@@H](CCCNC(=N)N)C(=O)N1CCC[C@H]1C(=O)N[C@@H](CCCCN)C(N)=O | 9.03 | 153 | 125 | > 10000
15 | CC[C@H](C)[C@H](NC(=O)[C@H](CCCN=C(N)N)NC(=O)[C@H](CCCN=C(N)N)NC(=O)[C@H](CN)NC(=O)[C@H](Cc1ccccc1)NC(=O)CNC(=O)[C@@H](CC(=O)O)NC(=O)[C@@H](N)Cc1ccc(O)cc1)C(=O)N[C@@H](CCCN=C(N)N)C(=O)N1CCC[C@H]1C(=O)N[C@@H](CCCCN)C(=O)N[C@@H](CC(C)C)C(=O)N[C@@H](CCCCN)C(N)=O | 0.2 |  | 0.26 | 3.9
16 | CC[C@H](C)[C@H](NC(=O)[C@H](CCCNC(=N)N)NC(=O)[C@H](CCCNC(=N)N)NC(=O)[C@@H]1CNC(=O)C[C@@H](NC(=O)[C@@H](N)Cc2ccc(O)cc2)C(=O)N[C@H](C)C(=O)N[C@@H](Cc2ccccc2)C(=O)N1)C(=O)N[C@@H](CCCNC(=N)N)C(=O)N1CCC[C@H]1C(=O)N[C@@H](CCCCN)C(N)=O | 0.21 | 0.54 | 3.89 | 139
17 | CC[C@H](C)[C@H](NC(=O)[C@H](CCCN=C(N)N)NC(=O)[C@H](CCCN=C(N)N)NC(=O)[C@H](CN)NC(=O)[C@H](Cc1ccccc1)NC(=O)[C@H](C)NC(=O)[C@@H](CC(=O)O)NC(=O)[C@@H](N)Cc1ccc(O)cc1)C(=O)N[C@@H](CCCN=C(N)N)C(=O)N1CCC[C@H]1C(=O)N[C@@H](CCCCN)C(N)=O | 0.86 |  | 2.02 | 55.1
18 | CC[C@H](C)[C@H](NC(=O)[C@H](CCCNC(=N)N)NC(=O)[C@H](CCCNC(=N)N)NC(=O)[C@H](CC(C)C)NC(=O)[C@H](Cc1ccccc1)NC(=O)[C@@H](Cc1c[nH]c2ccccc12)NC(=O)CNC(=O)[C@@H](N)Cc1ccc(O)cc1)C(=O)N[C@@H](CCCNC(=N)N)C(=O)N1CCC[C@H]1C(=O)N[C@@H](CCCCN)C(N)=O | 5.41 |  | 45.9 | 1080
19 | CC[C@H](C)[C@H](NC(=O)[C@H](CCCN=C(N)N)NC(=O)[C@H](CCCN=C(N)N)NC(=O)[C@@H]1CNC(=O)C[C@@H](NC(=O)[C@@H](N)Cc2ccc(O)cc2)C(=O)NCC(=O)N[C@@H](Cc2ccccc2)C(=O)N1)C(=O)N[C@@H](CCCN=C(N)N)C(=O)N1CCC[C@H]1C(=O)N[C@@H](CCCCN)C(=O)N[C@@H](CC(C)C)C(=O)N[C@@H](CCCCN)C(N)=O (HELM PEPTIDE1{Y.[dD].G.F.[O=C([C@H](CN[*:3])N[*:1])[*:2]].R.R.I.R.P.K.L.K.[am]}$PEPTIDE1,PEPTIDE1,2:R3-5:R3$$$V2.0) | 0.16 |  | 1.17 | 3.31
